Among the data in ChEMBL document CHEMBL1123485, “A lymphotropic prodrug of L-dopa: synthesis, pharmacological properties, and pharmacokinetic behavior of 1,3-dihexadecanoyl-2-[(S)-2-amino-3-(3,4-dihydroxyphenyl)prop anoyl] propane-1,2,3-triol” (J Med Chem, 1986) are Cmax and T max values, retold here.

Molecules are shown by their SMILES. Values joined by “and” are separate entries in the source; they are usually repeats but may differ in a detail not shown here. Identical values can stand only once.

For data set [1], the system named is Mus musculus. In words: Peak plasma concentration expresses the ability of compound for the release of dopamine in the plasma of mouse after oral administration of […]. In kind it is ADME, organism-based. Also on record: route oral. The settings on record: in vivo. In short, it runs like this: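 Male NMRI mice (20–25 g), five per time point and compound, received 0.5 mmol/kg orally. They were decapitated at 10, 20 and 30 min and 1–6 h. Blood was collected, deproteinized with perchloric acid and assayed for L-Dopa and dopamine by HPLC with fluorometric detection. Cmax is given in nmol/mL and tmax in min.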

Data set [2] is described as follows: Time of maximum L-Dopa plasma concentration was measured in monkey ofter oral administration of the compound. In kind it is ADME, organism-based. The settings on record: simiiformes, in vivo. An outline of the steps: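 A single male Cynomolgus monkey (2.7 kg) was fasted 12 h and given 0.5 mmol/kg orally. Blood was drawn from the femoral vein, and plasma L-Dopa and dopamine were assayed by HPLC with fluorometric detection. Cmax is the peak plasma concentration (nmol/mL); tmax is the time of that peak (min).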

Data set [3] deals with Rattus norvegicus. In words: Time of maximum L-Dopa plasma concentration was measured in rat ofter oral administration of the compound. The settings on record: in vivo. In kind it is ADME, organism-based. An outline of the steps: (§1)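 Overnight-fasted male Wistar rats (230–250 g), five per compound, received 0.5 mmol/kg orally. Tail-vessel blood was sampled at 10, 20 and 30 min and 1–6 h. Plasma was deproteinized with perchloric acid and centrifuged, then L-Dopa and dopamine were measured by reversed-phase HPLC with fluorometric detection, quantified by peak area. Cmax (nmol/mL) and tmax (min) were taken from the mean curves.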

In data set [4] the test system is Rattus norvegicus. In words: Time of maximum dopamine plasma concentration was measured in rat ofter oral administration of the compound. In kind it is ADME, organism-based. The settings on record: in vivo. An outline of the steps: as §1
The nature of data set [5]: Time of maximum L-Dopa plasma concentration was measured in mouse ofter oral administration of the compound. The following applies: in vivo.
Data set [6] relates to Rattus norvegicus. In words: Peak plasma concentration expresses the ability of compound for the release of L-Dopa in the plasma of rat after oral administration of 0.5 mmol/kg. The following applies: in vivo.
Data set [7] relates to Rattus norvegicus. The data set can be described thus: Peak plasma concentration expresses the ability of compound for the release of dopamine in the plasma of rat after oral administration of 0.5 mmol/kg. The settings on record: in vivo.
Data set [8] in a line: Peak plasma concentration expresses the ability of compound for the release of L-Dopa in the plasma of monkey after oral administration of 0.5 mmol/kg. The following applies: simiiformes, in vivo.
The nature of data set [9]: Peak plasma concentration expresses the ability of compound for the release of dopamine in the plasma of monkey after oral administration of 0.5 mmol/kg. The settings on record: simiiformes, in vivo.
Data set [10] deals with Mus musculus. In words: Peak plasma concentration expresses the ability of compound for the release of L-Dopa in the plasma of mouse after oral administration of 0.5 mmol/kg. The following applies: in vivo.

For `CCCCCCCCCCCCCCCC(=O)OCC(COC(=O)CCCCCCCCCCCCCCC)OC(=O)C(N)Cc1ccc(O)c(O)c1` (centres undefined), the Cmax in the data set on Mus musculus [1] was 1.6 nM ml-1 and 3.54 nM ml-1; in the data set on Rattus norvegicus [6] it was 24.6 nM ml-1; in the data set on Rattus norvegicus [7] it was 17.1 nM ml-1; in data set [8], 18.3 nM ml-1; in data set [9], 6.1 nM ml-1. The T max is 1.83 h in data set [2]; 3 h in the data set with Rattus norvegicus [3]; 4 h and 2.5 h in the data set on Rattus norvegicus [4]; 2 h in data set [5].
In turn, `N[C@@H](Cc1ccc(O)c(O)c1)C(=O)O` [LEVODOPA] came in with a T max in [5] of 0.5 h. For the same molecule, the Cmax with Rattus norvegicus [6] stood at 16.2 nM ml-1; in the data set on Mus musculus [10], 1.12 nM ml-1; in [8] it was 9.5 nM ml-1; in data set [9], 8.1 nM ml-1.
